Rows were chosen to be rich in hits. Some 1.5% of all compounds tested hit in one or more screens of this group.
FLuc stim CS – affects firefly luciferase, flagging false hits in luciferase stimulation screens | P08659 | ATPlite luciferase biochemical, luminescence, 10 min; 0 = ATP-free wells, 1 = DMSO control | activation factor at 10 µM | 200,000 tested, under 10 active | AID 1027;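 active = luciferase activation factor, scaled between plate controls, of at least 2 with compound at 10 µM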
Target sequence (P08659 whole entry, looked up): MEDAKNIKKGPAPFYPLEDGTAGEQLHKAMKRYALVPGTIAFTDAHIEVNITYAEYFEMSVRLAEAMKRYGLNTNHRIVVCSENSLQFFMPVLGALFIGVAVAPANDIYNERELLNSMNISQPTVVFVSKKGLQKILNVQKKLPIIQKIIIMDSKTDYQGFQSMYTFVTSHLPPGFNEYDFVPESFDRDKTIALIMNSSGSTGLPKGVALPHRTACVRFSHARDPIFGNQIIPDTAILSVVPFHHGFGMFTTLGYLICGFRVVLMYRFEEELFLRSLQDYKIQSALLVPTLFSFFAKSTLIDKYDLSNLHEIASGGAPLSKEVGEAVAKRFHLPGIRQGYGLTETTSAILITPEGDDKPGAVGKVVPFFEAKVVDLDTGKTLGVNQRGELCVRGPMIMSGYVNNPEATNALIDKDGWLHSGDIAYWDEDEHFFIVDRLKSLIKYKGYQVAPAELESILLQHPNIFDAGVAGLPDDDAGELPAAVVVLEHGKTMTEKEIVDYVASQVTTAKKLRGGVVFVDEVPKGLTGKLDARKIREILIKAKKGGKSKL
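Assay system: Luciferase/luciferin detection reagent, cell-free biochemical luciferase assay / Read-out: luciferase activation / Benchmarks: No-ATP low control, compound-free enzyme-plus-ATP high control / Medium: PBS buffer for ATP / Detection: luminescence measurement of luciferase light output / Schedule: 10 min at ambient temperature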
C8 TRAIL sens – caspase-8 TRAIL sensitization | NB7+C8 cells + TRAIL, ATPlite viability luminescence | inhibition (viability loss, TRAIL sensitization), % at 10 µM | 360,000 tested, 1% active | AID 624354;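 active = compounds causing at least 50% loss of cell viability in the single-dose screen, relative to plate controls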
FLuc inhib CS – Photinus pyralis luciferase inhibition counter-screen; P08659; ATPLite firefly luciferase biochemical luminescence, 10 min; inhibition, % at 10 µM; 200,000 tested, 1.5% active;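 active = inhibition above about 50% when tested at 10 µM, limit read from the data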
PPC-1+TRAIL kill – kills PPC-1 cancer cells in the presence of TRAIL; 220,000 tested, 0.41% active; PPC-1 cells + TRAIL, ATPLite viability luminescence; cell killing (% activity), % at 4 µM or 5 µM; AID 1443;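 active = cell killing above 50% in the first pass at 4 µM, then a duplicate retest at 5 µM averaging 50% or more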;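 also: plate controls were cells with TRAIL plus DMSO for no effect and medium-only wells lacking cells for full effect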
Numbers without * were called inactive; · = not tested or not shown.

SMILES | FLuc stim CS | C8 TRAIL sens | FLuc inhib CS | PPC-1+TRAIL kill
COc1ccc(CN=C2Nc3ccccc3CS2)cc1 | 0.5 | 14 | 53* | 32
OC(c1ccccc1)(c1ccccc1)C1CCN(CCCOc2cccc(OC(F)(F)F)c2)CC1 | · | 4 | · | ·
CCOc1ccc(NC(=O)NCc2cccnc2)cc1 | 1 | -13 | 3 | 18
CC1CCN(c2ccc(-c3cccc(NC(=O)c4ccco4)c3)nn2)CC1 | · | 86* | · | ·
O=C(COC(=O)c1cccnc1Cl)NCCC1=CCCCC1 | 1 | 1 | -2 | 2
O=C(NCCc1ccccc1)C(c1cccs1)N(C(=O)CCl)c1ccc(Cl)cc1 (configuration not stated) | 1 | 96* | -1 | 9
CCOc1ccc(OCC)c(NC(=O)C2CCN(c3nn4c(=O)cc(C)nc4s3)CC2)c1 | 1 | 67* | -1 | 13
CC(=C/c1ccccc1)/C=N/NC(=O)c1cccs1 | · | 58* | · | 6
CCOC(=O)C1C(c2cc(OC)c(O)c(OC)c2)NC(=S)NC1(O)C(F)(F)F (configuration not stated) | 1 | -2 | -4 | 53*
CN(CC(=O)Nc1ccc(F)cc1)C(=O)COc1ccccc1Cc1ccccc1 | · | -3 | · | ·
O=C(N1CCN(c2ccccn2)CC1)C(Cl)(Cl)Cl | 1 | 13 | 0 | 31
CSc1ccc(CN(C)C(=O)CNC(=O)c2ccc3c(c2)OCO3)cc1 | · | -3 | · | ·
CCN1/C(=C/c2ccc3ccccc3[n+]2CCCS(=O)(=O)[O-])C=Cc2cc(C)ccc21 | · | 11 | · | ·
c1ccc(Nc2nc3ccccc3o2)cc1 | 0.4 | 36 | 58* | 28
CN(C)C(=O)c1nnsc1Sc1ccc(Cl)cc1 | 0.6 | 5 | 44 | 5
CN(C)/C=C(\C#N)C(=O)N/N=C(\CC(=O)C(F)(F)F)c1ccco1 | 1 | 1 | -4 | 19
C=CCn1c(/N=C/c2ccc(OC)cc2)nc2ccccc21 | · | 0 | · | ·
C#CCOCCOCCOCCNc1nc(N2CCN(C(=O)CCCCCCCCCCNC(=O)[C@H](CCCCN)n3cc(C[C@@H](C)CC)nn3)CC2)nc(N2CCN(C(=O)CCCCCCCCCCNC(=O)[C@H](CCCN=C(N)N)n3cc(C[C@@H](C)CC)nn3)CC2)n1 | · | 94* | · | ·
CCCCOc1ccc(-c2nc(SCC(N)=O)n[nH]2)cc1 | 0.9 | 16 | 10 | 7
Cn1c(=O)[nH]c(N)c(Br)c1=O | · | 0 | · | ·
CCOC(=O)C1=CCN(S(=O)(=O)c2ccccc2Cl)C1c1cccc(F)c1 (configuration not stated) | · | 71* | · | ·
CCN(CC(=O)Nc1c(F)cccc1F)C(=O)C1CCCN(C(=O)c2ccc(Cl)cc2)C1 (configuration not stated) | · | -11 | · | ·
COC(=O)Cc1ccc(NC(=S)N2CCCCC2C)cc1 (configuration not stated) | 0.2 | 37 | 83* | 7
CCOc1ccc(OCc2cccc(C(=O)N3CCCCCC3)c2)cc1 | 0.3 | 44 | 67* | 27
O=c1c2ccccc2nc2sc(Nc3ccc(F)cc3)nn12 | · | 23 | · | ·
SMILES | FLuc stim CS | C8 TRAIL sens | FLuc inhib CS | PPC-1+TRAIL kill
COc1ccc(Cl)cc1C(=O)Nc1ccc2c(c1)OCCO2 | · | 52* | · | ·
Cc1ccc(S(=O)(=O)N2CCN(C(=O)CSc3ncc(C(F)(F)F)cc3Cl)CC2)cc1 | 0.4 | 8 | 58* | 28
O=C(CCl)N(Cc1cc(=O)[nH]c2ccccc12)c1ccccc1 | · | 47 | · | ·
CC1(C)C=C(c2ccc(C=O)s2)CC(C)(C)N1C=O | 1 | 22 | -4 | 62*
Oc1c(C=Nc2ccccc2)sc2ccccc12 | 0.1 | 17 | 95* | ·
Cc1cc(C(=O)NCC(C)C)c2ccccc2n1 | 0.4 | 30 | 60* | 43
Cc1scc(C(=O)N/N=C/c2ccc([N+](=O)[O-])o2)c1C | · | 26 | · | ·
Cc1nn(C)cc1/C=C/C(=O)c1ccccc1 | 0.5 | 36 | 54* | 30
CC(=O)c1ccc(N=Nc2ccc(C)cc2)cc1 | 0.5 | 47 | 52* | 44
COc1ccc(C2CC(c3ccc(C)o3)=NN2C(C)=O)cc1 (configuration not stated) | 1.1 | -2 | -6 | 2
Cc1ccc(C(=O)NCCC(=O)NCc2ccco2)cc1 | · | -39 | · | ·
Cc1ccc(Nc2nnc(SCC(=O)Nc3cccnc3Cl)s2)cc1C | 0.4 | 42 | 63* | 29
Cc1ccc(NC(=O)c2ccc(OCC3CCCO3)cc2)cc1 (configuration not stated) | 0.5 | 34 | 53* | 13
Cc1ccc2nc(-c3ccc(SCC(=O)O)nc3)[nH]c2c1 | 0.6 | 48 | 43 | 30
O=C(c1cccs1)N1CCc2ccccc21 | 0.8 | 23 | 24 | 19
Cc1ccc2nc(-c3ccc(O)cc3)oc2c1 | · | 79* | · | ·
Cc1cc(C)c(CN2CCN(Cc3ccc(C)o3)C(CCO)C2)c(-n2cccn2)c1 (configuration not stated) | 1 | 8 | 0 | 32
Fc1ccccc1-c1nc(-c2ccncc2)no1 | · | -5 | · | ·
O=C(Nc1cccc(-c2ccc(N3CCCCC3)nn2)c1)c1ccc(Br)o1 | · | 78* | · | ·
CC(Sc1ccccc1)C(=O)NNC(=O)c1ccncc1 (configuration not stated) | · | 24 | · | ·
C#CCOCCOCCOCCNc1nc(N2CCN(C(=O)CCCCCCCCCCNC(=O)[C@H](CCCCN)n3cc(C)nn3)CC2)nc(N2CCN(C(=O)CCCCCCCCCCNC(=O)[C@@H]([C@H](C)O)n3cc(C)nn3)CC2)n1 | · | 26 | · | ·
CCOc1cc(/C=N\NC(=O)c2ccc(NC(=O)C(C)(C)C)cc2)ccc1OC(=O)c1ccc(C)cc1 | 1 | 15 | -2 | 12
COc1ccc(C)c2sc(N(CCCN(C)C)C(=O)c3ccc(S(=O)(=O)N4CCc5ccccc5C4)cc3)nc12 | · | 93* | · | ·
CCc1nnc(NC(=O)CSc2nnc(C(C)NC(=O)c3ccccc3)n2C)s1 (configuration not stated) | · | -15 | · | ·
CC(C)(C)NC(=O)COC(=O)c1ccccc1OCC(=O)Nc1ccc(Br)cc1 | 0.4 | 37 | 64* | 35
SMILES | FLuc stim CS | C8 TRAIL sens | FLuc inhib CS | PPC-1+TRAIL kill
O=C(c1ccc2c(c1)OCO2)N(CC1CCCO1)C1(C(=O)NC2CCCCC2)CCCCC1 (configuration not stated) | 1.1 | 4 | -6 | 7
O=C(/C=C/c1ccc(OC(F)F)cc1)Nc1cccc(S(=O)(=O)NC2=NCCCCC2)c1 | · | 57* | · | ·
Cc1ccc(-n2[nH]c(C)c(C=Nc3ccc(S(=O)(=O)Nc4nccs4)cc3)c2=O)cc1 | 0.8 | · | 21 | 33
COc1ccc(-c2nc(-c3cccc(C)c3)no2)cc1OC | 1 | 5 | 0 | -1
CCCCCCCCCCCC1N=C(N)NC(CCCO)=C1C(=O)OC (configuration not stated) | · | 63* | · | ·
Nc1ccc2nc(-c3cccnc3)[nH]c2c1 | 0.9 | -2 | 12 | 16
O=C(NC(=S)Nc1ccccn1)c1ccccc1 | · | 69* | · | 42
Cc1ccc(S(=O)(=O)NCC(=O)NC2CCCC2)cc1 | 1.1 | -3 | -11 | ·
COc1ccc(C(=O)NCCN(C)C)c2nc3ccccc3cc12 | · | 51* | · | ·
CC(C)(C)c1ccc(C(=O)CS(=O)(=O)c2ccccc2)cc1 | 0.5 | 11 | 54* | 13
Cn1cc(/C=C/C(=O)c2ccccc2)c2ccccc21 | · | 60* | · | 35
O=C(Nc1ccc2c(c1)OCO2)c1cccs1 | 0.6 | 22 | 36 | 13
Cc1ccc(-c2noc(CN3C(C)CCCC3C)n2)cc1 (configuration not stated) | 1 | 15 | -2 | -17
Cc1cc(C)nc(N/N=C/c2ccccc2)n1 | 1 | 13 | 2 | ·
COC(=O)CSc1nnc(NC(=O)/C=C\c2ccc3c(c2)OCO3)s1 | 1 | 53* | -3 | 33
COc1ccccc1C1Nc2cccc3cccc(c23)N1 | 1 | -6 | -1 | -12

Compound activity: PubChem BioAssay, Sanford-Burnham Center for Chemical Genomics
